Experiments:
[1] = Inhibition of Mycobacterium tuberculosis CYP121A1 mediated cYY conversion to mycocyclosin assessed as fold change in cYY level at 100 uM incubated for 2 hrs in the presence of NADPH by LC-MS activity assay relative to clotrimazole; assay type: ADME; conditions: recombinant enzyme
[2] = Binding affinity to Mycobacterium tuberculosis CYP121A1 expressed in Escherichia coli HMS174 (DE3) assessed as thermal stability by measuring increase in melting temperature at 1mM by SYPRO orange dye based differential scanning fluorimetry assay; conditions: 1000 µM
Outline: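 Protein at 5 μM in 100 mM potassium phosphate pH 6.9 with 2.5× Sypro Orange. Ligand 1 mM final, 4% DMSO-d6. Scanned 25–95 °C in 0.5 °C steps of 30 s. Positive Tm shifts repeated in triplicate and averaged over four runs.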

[3] = Binding affinity to Mycobacterium tuberculosis CYP121A1 expressed in Escherichia coli HMS174 (DE3) assessed as dissociation constant by isothermal titration calorimetry; assay type: ADME
Outline: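 Untagged His-purified CYP121A1 at 50 μM in 50 mM Tris-HCl, 1 mM EDTA, pH 7.2, with 10% DMSO-d6. Ligand at 0.5 or 2.5 mM final. One 0.2 μL injection discarded, then 19 injections of 2 μL at 120 s intervals, 25 °C. Ligand-into-buffer heats subtracted. One-site fit, N fixed at 1 for weak binders or left free.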

[4] = Inhibition of cYY binding to Mycobacterium tuberculosis CYP121A1 expressed in Escherichia coli HMS174 (DE3) assessed as dissociation constant of cYY preincubated with compound followed by substrate addition by competitive UV-visible spectroscopic analysis; assay type: ADME
Outline: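 CYP121A1 at 5 μM. […] UV-vis difference spectra processed as for direct titrations and fitted to the Hill equation for Kd.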

[5] = system: Mycobacterium tuberculosis; test: Antimycobacterial activity against Mycobacterium tuberculosis H37Rv assessed as inhibition of bacterial growth in presence of Mycobacterial minimal medium with cholesterol measured for 2 weeks by resazurin based colorimetric assay; assay type: functional; conditions: 336 h
Outline: (§1)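 Mtb H37Rv grown in 7H9 with 10% ADC, 0.05% tyloxapol, 0.02% glycerol to OD600 ~1, then pre-adapted 8 days at 37 °C in the test medium (c7H9, 7H9-Low BSA or MMM-Ch). DMSO stocks serially diluted, 400 to 0.78 μM, about 10^5 CFU per well. Incubated at 37 °C for 1 week (c7H9, Low BSA) or 2 weeks (MMM-Ch). 0.02% resazurin added for 1 day more. MIC90 read visually as lowest concentration with no colour change.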

[6] = system: Mycobacterium tuberculosis; test: Antimycobacterial activity against Mycobacterium tuberculosis H37Rv assessed as inhibition of bacterial growth in presence of middlebrook 7H9/BSAADN//tyloxapol/glycerol medium measured for 1 week by resazurin based colorimetric assay; assay type: functional; conditions: 168 h, time 1 weeks; outline: as §1
[7] = system: Mycobacterium tuberculosis; test: Antimycobacterial activity against Mycobacterium tuberculosis H37Rv assessed as inhibition of bacterial growth in presence of middlebrook 7H9/ADC/tyloxapol/glycerol medium measured for 1 week by resazurin based colorimetric assay; assay type: functional; conditions: 168 h, time 1 weeks; outline: as §1

Compound	fold change (FC) [1]	other results
c1ccc2c(CCc3ccncc3)c[nH]c2c1	1.1	
c1ccc2c(CCc3ccncn3)c[nH]c2c1	1.8	deltaTm [2]: 3.5 °C
Nc1[nH]nc(-c2ccc(O)cc2)c1-c1ccc(O)cc1		Kd [3]: 20 µM; deltaTm [2]: 1 °C
c1ccc2c(c1)OCCN2c1nccc(CCc2c[nH]c3ccccc23)n1	0.1	Kd [4]: 17.5 µM
Clc1ccc2[nH]cc(CCc3ccncc3)c2c1	2.3	
c1ccc2c(CCc3nc4c(c(N5CCOCC5)n3)CNC4)c[nH]c2c1	4.1	deltaTm [2]: 3.5 °C
N[C@H](Cc1c[nH]c2ccccc12)c1nc(-c2ccccc2)cs1		MIC90 [5]: 40 µM; MIC90 [6]: 40 µM; MIC90 [7]: 40 µM
c1ccc2c(CCc3nc4c(c(N5CCOCC5)n3)CCNC4)c[nH]c2c1	1.3	deltaTm [2]: 1 °C
Cn1cc(CCc2ccnc(N3CCOCC3)n2)c2ccccc21	2.1	
Brc1ccc2c(c1)N(c1nccc(CCc3c[nH]c4ccccc34)n1)CCO2	0.3	
Oc1ccc2[nH]cc(CCc3ccnc(N4CCOCC4)n3)c2c1	3.5	deltaTm [2]: 0.5 °C
N[C@H](Cc1c[nH]c2ccccc12)c1nc(-c2ccccn2)cs1		MIC90 [5]: 40 µM; MIC90 [6]: 40 µM; MIC90 [7]: 40 µM
Fc1ccc2[nH]cc(CCc3ccnc(N4CCOCC4)n3)c2c1	10.6	
FC(F)(F)Oc1ccc2[nH]cc(CCc3ccnc(N4CCOCC4)n3)c2c1	1.1	
c1ccc2c(CCc3nc4c(c(N5CC6CCC(C5)O6)n3)CNC4)c[nH]c2c1		deltaTm [2]: 2.4 °C
COC1CN(c2nccc(CCc3c[nH]c4ccccc34)n2)C1	1.2	
c1ccc2c(CCc3ccnc(N4CCCOCC4)n3)c[nH]c2c1	4.7	
N[C@H](Cc1c[nH]c2ccccc12)c1nc(-c2ccc(OC(F)(F)F)cc2)cs1		MIC90 [5]: 40 µM; MIC90 [6]: 40 µM; MIC90 [7]: 40 µM
c1ccc2c(CCc3ccnc(N4CCOCC4)n3)c[nH]c2c1	4.7	Kd [4]: 25.2 µM
Ic1ccc2[nH]cc(CCc3ccncc3)c2c1	1.9	
COc1ccc2[nH]cc(CCc3ccncc3)c2c1	1	
Fc1ccc2[nH]cc(CCc3ccncc3)c2c1	3.5	
FC(F)(F)Oc1ccc2[nH]cc(CCc3ccncc3)c2c1	1.2	
COC1CN(c2nccc(CCc3c[nH]c4ccc(Br)cc34)n2)C1	1.8	
Brc1ccc2[nH]cc(CCc3ccncc3)c2c1	1.3	
Brc1ccc2[nH]cc(CCc3ccnc(N4CCOCC4)n3)c2c1	3.8	

Source: ChEMBL document CHEMBL5120755, “A new strategy for hit generation: Novel in cellulo active inhibitors of CYP121A1 from Mycobacterium tuberculosis via a combined X-ray crystallographic and phenotypic screening approach (XP screen)” (Eur J Med Chem, 2022)
